Compounds with a hit are over-represented: about 1.6% of the library has one in this group of screens.
UHRF1 MBD2 ctr: human UHRF1 methylated DNA binding inhibitors. UHRF1 binding to methylated oligo, TR-FRET. 370,000 tested, 0.75% active. inhibition, % at 4.4 µM;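 note: UHRF1 SRA domain binding a hemimethylated CpG hairpin DNA probe; 0% = median of test compound wells and 100% = reference inhibitor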
LEDGF integ inh: blocks HIV-1 LEDGF/p75-dependent DNA integration; 370,000 tested, 0.64% active; TR-FRET IN-LEDGF/p75 DNA integration, Eu/Cy5; inhibition, % at 3.7 µM; AID 743269;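 active = inhibition above the screen-wide mean plus 3 SD, cut at about 13% in these data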;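 note: signal is the Cy5 over europium emission ratio at 671 and 618 nm; 0% = plate median of compound wells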
MBD2 inh: blocks human MBD2 binding to methylated DNA. Q9UBB5. TR-FRET, MBD2 binding to methylated oligonucleotide. inhibition, % at 4.4 µM. 370,000 tested, 0.31% active. AID 686964; in the data active = inhibition above about 13%
TDP2 absorb: TDP2 (human) inhibition, absorbance primary screen. O95551. recombinant TDP2, T5PNP hydrolysis, p-nitrophenol absorbance 415 nm. inhibition, % at 12.8 µM. 370,000 tested, 0.34% active;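 active = inhibition above the mean of all tested compounds plus 3 SD, set per campaign, cut at about 25% in these data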;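 note: 0% = DMSO with enzyme and 100% = buffer with substrate but no TDP2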
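System – recombinant human TDP2 · Quantity – TDP2 enzyme at 120 nM final · Doses – single concentration, 12.8 µM nominal, with 1% DMSO · Incubation – 2 h at 37 °C · Measured by – epi absorbance of p-nitrophenol freed from T5PNP by hydrolysis · Read-out – % inhibition relative to enzyme-containing and enzyme-free wells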
UHRF1 ctr MBD2: inhibits human UHRF1 binding to methylated oligonucleotide, MBD2 counter-screen. shares compounds with MBD2 inh. TR-FRET. inhibition, % at 4.4 µM. 1,000 tested, 25% active. AID 720530;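 note: UHRF1 SRA domain binding a labeled hemimethylated CpG hairpin DNA; 0% = vehicle only and 100% = reference inhibitor with vehicle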
MBD2 confirm: confirmation of human MBD2-DBD methylated oligonucleotide binding inhibitors; shares compounds with MBD2 inh; TR-FRET MBD2-DBD binding to methylated oligonucleotide; inhibition, % at 4.4 µM; 1,000 tested, 26% active; AID 720531; in the data active = inhibition above about 14%
* = called active by the depositor; nt = no result given; ! = a repeat was not active. Cut-off read from the data, not from the text of the source, unless noted: active = inhibition above about 21%; inactive = the rest.

SMILES	UHRF1 MBD2 ctr	LEDGF integ inh	MBD2 inh	TDP2 absorb	UHRF1 ctr MBD2	MBD2 confirm
O=C1NC(=O)C2(CCCc3ccc([N+](=O)[O-])cc32)N1 (configuration not stated)	-1.1	2.0	-2.5	1.6	nt	nt
CCOC(=O)Nc1nc(-c2ccc(Cl)cc2Cl)cs1	20.3	6.2	13.3*	-12.6	25.8*	8.4
CCCC1CCC2(CC1)CCC2OC(=S)Nc1ccc(I)cc1 (configuration not stated)	-0.5	0.5	-7.2	6.2	nt	nt
C/C=C/C(=O)Nc1cccc(C2=NOC3(C2)C[C@@H](C(N)=O)N(C(=O)c2cc([N+](=O)[O-])cc([N+](=O)[O-])c2)C3)c1 (some centres not stated)	2.7	-1.2	16.3*	5.6	1.9	2.8
COc1ccc(N2CC(C(=O)OCC(=O)Nc3cc(C)on3)CC2=O)cc1 (configuration not stated)	41.1*	3.0	19.6*	-7.8	9.7	2.5
O=C(N(c1ccccc1)c1ccccc1)N(c1ccccc1)c1ccccc1	5.0	3.9	5.6	-5.4	nt	nt
Cn1cc(-c2cccc3[nH]cc(-c4ccccc4)c23)c2ccccc21	-2.1	-4.3	0.5	-2.8	nt	nt
CC(C(=O)Nc1cccnc1)C1Sc2ccccc2NC1=O (configuration not stated)	-0.9	-1.5	77.6*	5.9	3.4	0.1
COc1ccc(C(=O)O[C@@H]2CCC[C@@]3(C(=O)N(Cc4ccccc4)c4ccccc43)[C@H]2NC(=O)CCc2ccccc2)cc1OC	-1.6	-0.3	-1.6	6.8	nt	nt
CC(C)CN1C(=O)[C@@]2(CC(=O)N(C)C2c2ccccc2)c2cc(-n3cc(CCc4ccccc4)nn3)ccc21 (some centres not stated)	0.3	7.0	-1.8	-16.9	nt	nt
COc1ccc(C=O)c(OCc2cn(CC(=O)c3ccc(O)cc3)nn2)c1	23.5*	3.1	13.8*	4.3	12.2	8.0
Cc1cccc(C)c1NC(=O)C1c2cccc[n+]2CC(=O)N1Cc1cccs1 (configuration not stated)	-0.7	-0.6	46.4*	7.8	1.3	3.2
O=C(Nc1cccc([N+](=O)[O-])c1)c1cccc(C(=O)Nc2cccc([N+](=O)[O-])c2)c1	0.2	2.8	1.3	-7.8	nt	nt
Cc1ccc(S(=O)(=O)Nc2cccc3cccnc23)cc1	-0.3	-27.2	-1.3	4.2	nt	nt
Cc1ccc(C)c(C(=O)OCC(=O)Nc2cccc(S(=O)(=O)NC3=NCCCCC3)c2)c1	17.8	1.4	16.6*	0.8	6.4	3.1
Cc1ccc(-c2nc3s/c(=C\c4ccco4)c(=O)n3n2)cc1	30.3*	11.6	14.5*	-4.4	11.6	4.9
CC1CCCCC1C(=O)N1CCC(Oc2cccnc2)CC1 (configuration not stated)	-4.7	-1.5	-3.8	7.9	nt	nt
O=C(CSc1ccc(Cl)cc1)Nc1ccccc1	3.7	-6.3	9.7	-6.5	nt	nt
COC(=O)[C@]1(CNC(C)=O)CC(=O)N(C)[C@@H]1c1ccccc1	0.9	0.2	-0.3	1.1	nt	nt
CCOC1=C2[C@@H](CN(S(=O)(=O)c3ccccc3C)[C@H]2c2ccc(Cl)cc2)[C@H]2C(=O)N(C3CCCCC3)C(=O)[C@H]2C1	8.9	-2.4	1.2	-1.9	nt	nt
COc1cccc(CC(=O)Nc2ccc(S(=O)(=O)N3CCCCC3)cc2)c1	1.0	-0.7	13.3*	-0.5	4.5	3.1
COC(=O)[C@H](CC(C)C)N1Cc2nnn(Cc3ccccc3)c2-c2cc(F)ccc2S1(=O)=O	-0.3	2.0	-3.4	-3.6	nt	nt
COc1ccccc1C(=O)NC1CCCCN(Cc2ccc(OC(F)(F)F)cc2)C1=O (configuration not stated)	0.0	3.6	4.1	1.4	nt	nt
CNS(=O)(=O)c1cccc(C(=O)OCC(=O)Nc2ccccc2F)c1	25.7*	0.1	16.7*	-4.5	4.1	1.8
CC(C(=O)Nc1cccc([N+](=O)[O-])c1)[n+]1ccccc1 (configuration not stated)	0.7	-4.7	-1.4	-0.4	nt	nt
SMILES	UHRF1 MBD2 ctr	LEDGF integ inh	MBD2 inh	TDP2 absorb	UHRF1 ctr MBD2	MBD2 confirm
Cc1ccc(SCCN2CCC(C(C)(C)C)CCC2=O)cc1 (configuration not stated)	29.8*	11.6	13.6*	10.9	4.7	4.0
CN1CCN(c2ccc(NC(=O)c3ccc(Br)o3)cc2)CC1	3.9	0.1	-0.3	-2.1	nt	nt
CC(C)CC1Nc2ncnc(N3CCOCC3)c2N(Cc2ccc(Cl)cc2)C1=O (configuration not stated)	23.6*!	-1.0	20.6*!	6.4	1.7	0.8
CC(Oc1ccccc1Cl)C(=O)/C=C/N(C)C (configuration not stated)	-3.9	-2.9	17.5*	3.8	7.3	2.9
O=Cc1ccc(N2CCN(S(=O)(=O)c3ccc4c(c3)CC(=O)N4)CC2)cc1	7.6	23.5*	14.6*	0.5	9.4	2.4
COc1ccc(/C=C2/SC(=S)N(n3c(C)ccc3C)C2=O)cc1	21.8*	5.9	13.5*	9.0	11.6	3.3
O=C(Nc1ccc(F)cc1)OCc1cn(Cc2cccc(F)c2F)nn1	-1.3	1.6	0.8	8.9	nt	nt
Cc1cc(N2CCN(C(=O)OC(C)(C)C)C[C@@H]2C)ccc1N1CCN(Cc2ccccc2)[C@@H](C)C1	-0.1	-3.3	-5.3	-7.0	nt	nt
Cc1ccc(NC(=O)CN(C)C(=O)c2cccc(-n3cccc3)c2)cc1	76.8*	1.8	36.0*	-11.0	66.1*	47.3*
O=C1N[C@@H](Cc2ccccc2)COC(=O)[C@@H](Cc2ccc(F)cc2)CC/C=C/C[C@H]1CC(=O)N(CCO)Cc1ccccc1	0.0	-0.8	15.4*	-1.5	4.7	5.9
C[C@H](O)[C@@H]1C(=O)N2CCc3c([nH]c4c(-c5ccccc5)cccc34)[C@@H]2C[C@@H]1N(C)C(=O)c1ccco1	-0.8	-1.8	4.3	-2.1	nt	nt
COc1ccc(C(CC(=O)N2CCOCC2)C(C)C)cc1 (configuration not stated)	23.5*	6.5	14.6*	10.1	7.4	2.6
COc1ccc(OC)c(NC(=O)C2CC(=O)N(c3ccccc3)C2)c1 (configuration not stated)	11.6	3.7	14.7*	4.3	11.2	2.2
O=C(N[C@H](C(=O)N1CCC[C@H]1C(=O)NC1CCCC1)C1CCCCC1)c1ccc(Cl)cc1Cl	11.4	4.7	-0.4	-7.9	nt	nt
COc1ccc(CC(=O)N2CCN(c3cccc(C)c3C)CC2)cc1	1.5	-2.5	15.8*	-5.1	4.9	3.5
CCCCCCCCN1C(=O)[C@@H](CC(=O)NCc2cccs2)C[C@@]2(C(=O)OC)C1=C[C@H](C1CCCC1)O[C@@H]2C	5.5	-1.6	3.2	-3.7	nt	nt
CC(=O)c1c(C)oc2ccc(NS(=O)(=O)c3ccc(C)cc3)cc12	3.6	-3.6	10.9	-8.3	nt	nt

Source: PubChem BioAssay (The Scripps Research Institute Molecular Screening Center)
